Source: ChEMBL document CHEMBL5380783, “N-Substituted l-Iminosugars for the Treatment of Sanfilippo Type B Syndrome” (J Med Chem, 2023)
Blank lines part the entries; values can stand above or below the compound they belong to. The source made the active and inactive calls. No cut-off for these calls is given here.

Experiments:
HeLa [1] = assay: Upregulation of NAGLU protein expression in human HeLa cells at 20 uM incubated for 24 hrs by western blot analysis; type: functional, cell-based
[2] = Antiproliferative activity against human CuFi cells upto 100 uM; type: toxicity, cell-based
HeLa [3] = assay: Downregulation of EXT1 protein expression in human HeLa cells at 20 uM incubated for 24 hrs by western blot analysis; type: functional, cell-based
HeLa [4] = assay: Inhibition of heparan sulfate accumulation on cell membrane in human HeLa cells at 20 uM incubated for 48 hrs by indirect immunofluorescence staining analysis; type: functional, cell-based
Outline: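 HeLa cells grown 48 h with compound, then immunostained with anti-HS antibody 10E4 to gauge membrane HS.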

Fibroblast [5] = assay: Inhibition of heparan sulfate accumulation on cell membrane in MPS-1 patient derived human fibroblast cells at 20 uM incubated for 48 hrs by indirect immunofluorescence staining analysis; type: functional, cell-based
Outline: (§1)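 HDFa, MPS IIIA, MPS IIIB and MPS I patient fibroblasts in DMEM, 10% FBS, grown 48 h on coverslips with 20 μM compound. Double immunostained for HS (10E4) and Lamp1 with DAPI, confocal imaging. Mean fluorescence intensity expressed relative to untreated cells (d-enantiomers: percent positive cells), 50 random cells from three experiments.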

Fibroblast [6] = assay: Inhibition of heparan sulfate accumulation on cell membrane in Sanfilippo-A patient derived human fibroblast cells at 20 uM incubated for 48 hrs by indirect immunofluorescence staining analysis; type: functional, cell-based; outline: as §1
Fibroblast [7] = assay: Inhibition of lysosomal defects in Sanfilippo-B patient derived human fibroblast cells assessed as dispersion of lysosomes all over the cytoplasm at 20 uM incubated for 48 hrs by LAMP1 staining based indirect immunofluorescence assay; type: functional, cell-based; outline: as §1
SK-N-BE(2) [8] = assay: Inhibition of heparan sulfate accumulation on cell membrane in NAGLU-silenced human SK-NBE cells clone at 20 uM incubated for 48 hrs by indirect immunofluorescence staining analysis; type: functional, cell-based
Outline: (§2)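 Control and NAGLU-silenced SK-NBE clones grown on coverslips with 20 μM compound for 48 h. Fixed in 3.7% formaldehyde, permeabilized with saponin/BSA buffer, stained with anti-Lamp1 or anti-HS 10E4 for 1 h, then Alexa secondaries. Confocal imaging with 63× objective. Scored as percent cells with enlarged Lamp1 structures or membrane HS, plus mean fluorescence intensity, over 50 random cells from three experiments.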

SK-N-BE(2) [9] = assay: Inhibition of lysosomal defects in NAGLU-silenced human SK-NBE cell clones assessed as reduction in more concentrated lysosomal distribution in the perinuclear region of the cytoplasm at 20 uM incubated for 48 hrs by LAMP1 staining based indirect immunofluorescence assay; type: functional; outline: as §2
HeLa [10] = assay: Downregulation of EXT2 protein expression in human HeLa cells at 20 uM incubated for 24 hrs by western blot analysis; type: functional, cell-based
Fibroblast [11] = assay: Inhibition of lysosomal defects in Sanfilippo-B patient derived human fibroblast cells assessed as reduction in more concentrated lysosomal distribution in the perinuclear region of the cytoplasm at 20 uM incubated for 48 hrs by LAMP1 staining based indirect immunofluorescence assay; type: functional, cell-based; outline: as §1
HaCaT = assay: Antiproliferative activity against human HaCaT cells upto 100 uM; type: toxicity, cell-based
[12] = target: T1, Alpha-N-acetylglucosaminidase (Homo sapiens) (UniProt P54802); assay: Inhibition of NAGLU in human HDFa cells using 4-methylumbelliferyl-N-acetyl-alpha-D-glucosaminide as substrate upto 1 mM by fluorescence based analysis; type: cell-based
T1 sequence (whole entry): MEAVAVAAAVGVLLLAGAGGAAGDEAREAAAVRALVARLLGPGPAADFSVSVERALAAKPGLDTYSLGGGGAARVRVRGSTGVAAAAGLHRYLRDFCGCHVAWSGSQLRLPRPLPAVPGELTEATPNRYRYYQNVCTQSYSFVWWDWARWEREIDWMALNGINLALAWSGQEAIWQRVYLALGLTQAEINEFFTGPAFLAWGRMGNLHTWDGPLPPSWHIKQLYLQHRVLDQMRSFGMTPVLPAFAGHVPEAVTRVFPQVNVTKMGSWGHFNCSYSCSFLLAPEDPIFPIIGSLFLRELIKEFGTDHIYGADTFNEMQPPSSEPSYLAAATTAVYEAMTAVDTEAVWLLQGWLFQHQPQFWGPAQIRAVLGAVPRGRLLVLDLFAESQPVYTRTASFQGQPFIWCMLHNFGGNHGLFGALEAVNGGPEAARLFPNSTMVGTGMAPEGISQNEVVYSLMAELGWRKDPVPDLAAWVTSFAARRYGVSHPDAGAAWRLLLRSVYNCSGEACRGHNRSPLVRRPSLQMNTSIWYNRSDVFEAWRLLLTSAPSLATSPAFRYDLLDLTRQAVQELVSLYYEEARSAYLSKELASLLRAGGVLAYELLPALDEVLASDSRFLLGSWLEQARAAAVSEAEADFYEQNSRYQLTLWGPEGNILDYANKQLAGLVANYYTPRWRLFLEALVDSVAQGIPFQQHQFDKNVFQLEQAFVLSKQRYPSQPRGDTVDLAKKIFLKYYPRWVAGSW
Outline: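 HDFa fibroblast lysate (freeze–thaw, Lowry protein) incubated 2 h with 4-methylumbelliferyl-N-acetyl-α-D-glucosaminide (2 mM substrate solution) in Na-acetate buffer pH 4.5, compound added to the reaction up to 1 mM. Fluorogenic hydrolysis normalized per mg protein per hour.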

SK-N-BE(2) [13] = assay: Inhibition of lysosomal defects in NAGLU-silenced human SK-NBE cell clones assessed as reduction in accumulation of enlarged LAMP1-positive lysosomal structures within the cytoplasm at 20 uM incubated for 48 hrs by LAMP1 staining based indirect immunofluorescence assay; type: functional; outline: as §2
Fibroblast [14] = assay: Inhibition of lysosomal defects in MPS-1 patient derived human fibroblast cells assessed as reduction in accumulation of enlarged LAMP1-positive lysosomal structures within the cytoplasm at 20 uM incubated for 48 hrs by LAMP1 staining based indirect immunofluorescence assay; type: functional, cell-based; outline: as §1
Fibroblast [15] = assay: Effect on heparan sulfate changes in human fibroblast cells at 20 uM incubated for 48 hrs by indirect immunofluorescence staining analysis; type: functional, cell-based; outline: as §1
Fibroblast [16] = assay: Inhibition of lysosomal defects in Sanfilippo-B patient derived human fibroblast cells assessed as reduction in accumulation of enlarged LAMP1-positive lysosomal structures within the cytoplasm at 20 uM incubated for 48 hrs by LAMP1 staining based indirect immunofluorescence assay; type: functional, cell-based; outline: as §1
IB3-1 = assay: Antiproliferative activity against human IB3-1 cells upto 100 uM; type: toxicity, cell-based; details: ib3-1, 100 µM
Fibroblast [17] = assay: Inhibition of lysosomal defects in Sanfilippo-A patient derived human fibroblast cells assessed as reduction in accumulation of enlarged LAMP1-positive lysosomal structures within the cytoplasm at 20 uM incubated for 48 hrs by LAMP1 staining based indirect immunofluorescence assay; type: functional, cell-based; outline: as §1
Fibroblast [18] = assay: Inhibition of heparan sulfate accumulation on cell membrane in Sanfilippo-B patient derived human fibroblast cells at 20 uM incubated for 48 hrs by indirect immunofluorescence staining analysis; type: functional, cell-based; outline: as §1
HeLa [19] = assay: Downregulation of SDC2 protein expression in human HeLa cells at 20 uM incubated for 24 hrs by western blot analysis; type: functional, cell-based
Fibroblast [20] = assay: Inhibition of lysosomal defects in MPS-1 patient derived human fibroblast cells assessed as reduction in accumulation of enlarged LAMP1-positive lysosomal structures within the cytoplasm at 40 uM incubated for 48 hrs by LAMP1 staining based indirect immunofluorescence assay; type: functional, cell-based
Outline: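 MPS I patient fibroblasts grown on coverslips with 40 μM compound for 48 h. Immunostained for HS (10E4) and Lamp1 with DAPI, imaged by confocal microscopy. Mean fluorescence intensity expressed relative to untreated cells, 50 random cells from three independent experiments.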

inhibition [12]: inactive
Compound: Cl.OC[C@H]1[C@H](O)[C@@H](O)[C@H](O)CN1CCCCCOCC12CC3CC(CC(C3)C1)C2
Activity (HeLa [1]): Active
Activity [2]: Non-Toxic
inhibition (HeLa [3]): inactive
inhibition (HeLa [4]): Active
inhibition (Fibroblast [5]): inactive
inhibition (Fibroblast [6]): Active
inhibition (Fibroblast [7]): Active
inhibition (SK-N-BE(2) [8]): Active
inhibition (SK-N-BE(2) [9]): Active
inhibition (HeLa [10]): inactive
inhibition (Fibroblast [11]): Active
Activity (HaCaT): Non-Toxic
inhibition (SK-N-BE(2) [13]): Active
inhibition (Fibroblast [14]): inactive
Activity (Fibroblast [15]): inactive
inhibition (Fibroblast [16]): Active
Activity (IB3-1): Non-Toxic
inhibition (Fibroblast [17]): Active
inhibition (Fibroblast [18]): Active
inhibition (HeLa [19]): inactive
inhibition (Fibroblast [20]): Active

inhibition [12]: inactive
Compound: CCCCN1C[C@@H](O)[C@H](O)[C@@H](O)[C@@H]1CO.Cl
Activity (HeLa [1]): Active
Activity [2]: Non-Toxic
inhibition (HeLa [3]): Active
inhibition (HeLa [4]): Active
inhibition (Fibroblast [5]): inactive
inhibition (Fibroblast [6]): Active
inhibition (Fibroblast [7]): Active
inhibition (SK-N-BE(2) [8]): Active
inhibition (SK-N-BE(2) [9]): Active
inhibition (HeLa [10]): Active
inhibition (Fibroblast [11]): Active
Activity (HaCaT): Non-Toxic
inhibition (SK-N-BE(2) [13]): Active
inhibition (Fibroblast [14]): inactive
Activity (Fibroblast [15]): inactive
inhibition (Fibroblast [16]): Active
Activity (IB3-1): Non-Toxic
inhibition (Fibroblast [17]): Active
inhibition (Fibroblast [18]): Active
inhibition (HeLa [19]): inactive
inhibition (Fibroblast [20]): Active

Compound: COCCCCCCCCCN1C[C@@H](O)[C@H](O)[C@@H](O)[C@@H]1CO.Cl
Activity (HeLa [1]): Active
Activity [2]: Non-Toxic
inhibition (HeLa [3]): inactive
inhibition (HeLa [4]): Active
inhibition (Fibroblast [5]): inactive
inhibition (Fibroblast [6]): Active
inhibition (Fibroblast [7]): Active
inhibition (SK-N-BE(2) [8]): Active
inhibition (SK-N-BE(2) [9]): Active
inhibition (HeLa [10]): inactive
inhibition (Fibroblast [11]): Active
Activity (HaCaT): Non-Toxic
inhibition [12]: inactive
inhibition (SK-N-BE(2) [13]): Active
inhibition (Fibroblast [14]): inactive
Activity (Fibroblast [15]): inactive
inhibition (Fibroblast [16]): Active
Activity (IB3-1): Non-Toxic
inhibition (Fibroblast [17]): Active
inhibition (Fibroblast [18]): Active
inhibition (HeLa [19]): inactive
inhibition (Fibroblast [20]): Active

inhibition [12]: inactive
Compound: Cl.OC[C@@H]1NC[C@@H](O)[C@H](O)[C@H]1O
Activity (HeLa [1]): Active
Activity [2]: Non-Toxic
inhibition (HeLa [3]): Active
inhibition (HeLa [4]): Active
inhibition (Fibroblast [5]): inactive
inhibition (Fibroblast [6]): Active
inhibition (Fibroblast [7]): Active
inhibition (SK-N-BE(2) [8]): Active
inhibition (SK-N-BE(2) [9]): Active
inhibition (HeLa [10]): Active
inhibition (Fibroblast [11]): Active
Activity (HaCaT): Non-Toxic
inhibition (SK-N-BE(2) [13]): Active
inhibition (Fibroblast [14]): inactive
Activity (Fibroblast [15]): inactive
inhibition (Fibroblast [16]): Active
Activity (IB3-1): Non-Toxic
inhibition (Fibroblast [17]): Active
inhibition (Fibroblast [18]): Active
inhibition (HeLa [19]): inactive
inhibition (Fibroblast [20]): Active
